Active and inactive are the calls of the source. No cut-off for these calls is given here.
Legend:
[1] = molecular target: T1, Adenosine receptor A1 (Homo sapiens) (UniProt P30542); test: Displacement of [3H]DPCPX from human adenosine A1 receptor expressed in CHO cells at 10 uM; assay type: cell-based
T1 sequence (whole entry): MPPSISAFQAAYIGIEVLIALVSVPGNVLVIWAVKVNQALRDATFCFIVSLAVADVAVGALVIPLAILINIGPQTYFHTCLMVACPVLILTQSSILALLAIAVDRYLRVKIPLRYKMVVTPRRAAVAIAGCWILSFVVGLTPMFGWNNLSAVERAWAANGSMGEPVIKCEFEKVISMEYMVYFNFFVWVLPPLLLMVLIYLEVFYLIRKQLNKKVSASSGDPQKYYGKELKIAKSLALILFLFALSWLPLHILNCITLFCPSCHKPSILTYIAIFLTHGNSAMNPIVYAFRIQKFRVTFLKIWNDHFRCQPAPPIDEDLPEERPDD
Method in brief: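 Competition for 1 nM [3H]DPCPX at CHO hA1 membranes (100 µg protein), 150 min at 25 °C, Tris-HCl pH 7.4. Nonspecific binding defined with 1 µM DPCPX. Compound tested at 10 µM; percent displacement reported, n = 3.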

[2] = molecular target: T1, Adenosine receptor A1 (Homo sapiens); test: Activity at human recombinant adenosine A1 receptor expressed in CHO cells assessed as inhibition of forskolin-stimulated cAMP accumulation in presence of CPA at 0.1 uM relative to control; assay type: functional, cell-based; design: scale not given: the % may be the effect or the level left
Method in brief: (§1)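 CHO cells stably expressing human A1 receptor (about 5 pmol/mg protein), grown 48–72 h in Ham's F12 with FBS and G-418. Cells were washed in HBSS for 6 min at 37 °C, then incubated 6 min at 37 °C in HBSS with adenosine deaminase (0.5 U/ml), 20 µM rolipram, 1 µM forskolin and 0.03 nM CPA, plus compound at 0.01–10 µM. Stopped with 50 mM HCl; cAMP read by acetylation radioimmunoassay. Quadruplicates; averaged over six experiments.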

[3] = molecular target: T1, Adenosine receptor A1 (Homo sapiens); test: Activity at human recombinant adenosine A1 receptor expressed in CHO cells assessed as inhibition of forskolin-stimulated cAMP accumulation in presence of CPA at 10 uM relative to control; assay type: functional, cell-based; design: scale not given: the % may be the effect or the level left; method in brief: as §1
[4] = molecular target: T2, Adenosine receptor A3 (Homo sapiens) (UniProt P0DMS8); test: Displacement of [3H]MRE-3008F20 from human adenosine A3 receptor expressed in CHO cells at 10 uM; assay type: cell-based
T2 sequence (whole entry): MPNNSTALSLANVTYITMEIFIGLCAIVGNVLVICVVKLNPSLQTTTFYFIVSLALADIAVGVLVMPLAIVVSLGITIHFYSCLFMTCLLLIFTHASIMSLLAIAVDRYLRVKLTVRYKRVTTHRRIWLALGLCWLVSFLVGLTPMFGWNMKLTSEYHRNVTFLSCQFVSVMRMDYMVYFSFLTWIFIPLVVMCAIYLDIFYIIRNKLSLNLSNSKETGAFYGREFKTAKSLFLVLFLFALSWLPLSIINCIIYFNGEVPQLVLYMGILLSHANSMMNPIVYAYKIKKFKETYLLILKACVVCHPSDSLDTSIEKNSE
Method in brief: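 Competition for [3H]MRE-3008F20 at CHO hA3 membranes (100 µg protein), 150 min at 4 °C, Tris-HCl with MgCl2 and 1 mM EDTA, pH 7.4. Compound tested at 10 µM; percent displacement reported, n = 3.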

[5] = molecular target: Adenosine A2 receptor (Homo sapiens) (UniProt P29275+P29274); test: Displacement of [3H]ZM 241385 from human adenosine A2 receptor expressed in CHO cells at 10 uM; assay type: cell-based
Method in brief: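 Competition for [3H]ZM 241385 at CHO hA2A membranes (100 µg protein), 60 min at 4 °C, Tris-HCl with MgCl2, pH 7.4. Nonspecific binding defined with 1 µM ZM241385. Compound tested at 10 µM; percent displacement reported, n = 3.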

[6] = molecular target: T1, Adenosine receptor A1 (Homo sapiens); test: Activity at human recombinant adenosine A1 receptor expressed in CHO cells assessed as inhibition of forskolin-stimulated cAMP accumulation in presence of CPA at 1 uM relative to control; assay type: functional, cell-based; design: scale not given: the % may be the effect or the level left; method in brief: as §1
[7] = molecular target: T1, Adenosine receptor A1 (Homo sapiens); test: Activity at human recombinant adenosine A1 receptor expressed in CHO cells assessed as inhibition of forskolin-stimulated cAMP accumulation in presence of CPA at 0.01 uM relative to control; assay type: functional, cell-based; design: scale not given: the % may be the effect or the level left; method in brief: as §1
[8] = molecular target: T1, Adenosine receptor A1 (Homo sapiens); test: Activity at human recombinant adenosine A1 receptor expressed in CHO cells assessed as inhibition of forskolin-stimulated cAMP accumulation in the presence of CPA relative to control; assay type: functional, cell-based; design: scale not given: the % may be the effect or the level left; method in brief: as §1
[9] = molecular target: T1, Adenosine receptor A1 (Homo sapiens); test: Activity at human recombinant adenosine A1 receptor expressed in CHO cells assessed as inhibition of forskolin-stimulated cAMP accumulation in the presence of CPA at 10 uM; assay type: functional, cell-based; design: scale not given: the % may be the effect or the level left; method in brief: as §1

SMILES | inhibition [1] [%] | Activity [2] [%] | Activity [3] [%] | inhibition [4] [%] | inhibition [5] [%] | Activity [6] [%] | Activity [7] [%] | Activity [8] [%] | Activity [9]
Nc1sc2cnccc2c1C(=O)c1ccc(Cl)c(Cl)c1 | 0 | 108 | 105 | 0 | 0 | 103 | 113 | – | –
Nc1sc2cnccc2c1C(=O)c1ccccc1 | 0 | 89 | 100 | 0 | 0 | 90 | 91 | – | –
Cc1sc(N)c(C(=O)c2cccc(C(F)(F)F)c2)c1C | 0 | 93 | 52 | – | 0 | 81 | 97 | 48 | –
COc1ccc(C(=O)c2c(N)sc3cnccc23)cc1 | 0 | 97 | 94 | 0 | 0 | 90 | 95 | – | –
Nc1sc2cnccc2c1C(=O)c1cccc(C(F)(F)F)c1 | 0 | 95 | 63 | 0 | 0 | 82 | 101 | – | 37%
Nc1sc2cnccc2c1C(=O)c1cccc2ccccc12 | 0 | 112 | 66 | 0 | 0 | 107 | 113 | – | Active
Nc1sc2cnccc2c1C(=O)c1ccc(Cl)cc1 | 50 | 102 | 114 | 0 | 0 | 96 | 104 | – | –
Cc1ccc(C(=O)c2c(N)sc3cnccc23)cc1 | 45 | 107 | 121 | 0 | 0 | 107 | 102 | – | –
Nc1sc2cnccc2c1C(=O)c1cccs1 | 35 | 104 | 98 | 0 | 0 | 107 | 111 | – | –
Nc1sc2cnccc2c1C(=O)c1ccc(Br)cc1 | 0 | 89 | 104 | 0 | 0 | 84 | 97 | – | –
Nc1sc2cnccc2c1C(=O)c1ccccc1Cl | 0 | 98 | 111 | 0 | 0 | 97 | 103 | – | –

From ChEMBL document CHEMBL1139691, “Microwave-assisted synthesis of thieno[2,3-c]pyridine derivatives as a new series of allosteric enhancers at the adenosine A(1) receptor” (Bioorg Med Chem Lett, 2006)
